Bioassay records deposited in PubChem BioAssay by several laboratories.
EBNA-1 inhibitor = blocks EBNA-1 binding to DNA; inhibition, % at 14.8 µM; hit rate 0.34% among 300,000; EBNA-1 DNA binding, fluorescence polarization; in the data active = inhibition above about 28%
HCV NS3 hel inh = blocks Hepatitis C virus NS3 helicase unwinding; hit rate 0.56% among 290,000; inhibition, % at 10.9 µM; NS3 helicase DNA unwinding, Cy5 molecular beacon fluorescence;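 active = inhibition above the mean of all tested compounds plus 3 SD, set per campaign, cut at about 35% in these data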;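 note: 0% = DMSO wells and 100% = thioflavine S control wells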
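Test system: hepatitis C virus NS3 helicase domain fragment enzyme. Also added: annealed dual-labelled DNA beacon duplex, ATP-started. Timing: 60 min unwinding reaction at 25 °C after ATP addition. Technique: Cy5 fluorescence. Measure: % inhibition of unwinding.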
FID counter = counter-screen for HCV NS3 helicase inhibitors: DNA intercalator displacement; DNA fluorescent intercalator displacement, fluorescence; inhibition, % at 7.9 µM; hit rate 0.17% among 290,000; in the data active = inhibition above about 37%;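 note: 0% = vehicle and 100% = reference compound; higher means more ethidium bromide displaced from hairpin DNA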
ZTA DNA inh = counter-screen for EBNA-1 inhibitors: inhibitors of Epstein-Barr virus ZTA | ZTA-DNA binding, fluorescence polarization | inhibition, % at 11 µM | hit rate 0.15% among 320,000; in the data active = inhibition above about 33%
Target sequence (P03206 whole entry, looked up): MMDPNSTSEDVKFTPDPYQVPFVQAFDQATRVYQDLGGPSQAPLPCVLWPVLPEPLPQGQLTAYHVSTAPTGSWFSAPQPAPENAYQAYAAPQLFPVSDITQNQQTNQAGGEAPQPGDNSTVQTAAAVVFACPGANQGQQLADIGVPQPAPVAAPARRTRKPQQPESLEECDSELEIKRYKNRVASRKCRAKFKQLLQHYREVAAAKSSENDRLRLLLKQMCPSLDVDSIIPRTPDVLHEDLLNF
GRIN3A LBD mod = NR3A (human) ligand-binding domain modulation; NR3A LBD differential scanning fluorimetry, Tm shift; 0% = protein alone, 100% = glycine-bound protein; Tm shift relative to glycine control, % at 25 µM; hit rate 2.5% among 340,000; AID 1259313;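 active = melting temperature shift of at least 10% of the positive control shift, at one fixed dose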
FGF22 binding = shifts melting point of recombinant human FGF22 | AID 651658 | Q9HCT0 | activity (Tm shift, normalised), % at 9.99 µM | recombinant FGF22 thermal shift, SYPRO orange fluorescence; percent of sucrose octasulfate shift, DMSO zero | hit rate 1.5% among 340,000;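 active = mean Tm shift, scaled 0 neutral to 100 positive control, at about 1.3% or above, every replicate too, limit read from the data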
Target sequence (Q9HCT0 whole entry, looked up): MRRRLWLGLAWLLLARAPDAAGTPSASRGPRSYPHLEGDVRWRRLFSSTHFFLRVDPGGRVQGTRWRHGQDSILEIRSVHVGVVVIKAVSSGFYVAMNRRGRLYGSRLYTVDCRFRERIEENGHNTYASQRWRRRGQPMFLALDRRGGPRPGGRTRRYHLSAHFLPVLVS
The depositor's hits bear a star. A selection: hits, their analogues and other compounds. The true share with any hit is near 3.6%.

Results for Cc1ccc(NC(=O)CCS(=O)(=O)c2cc3[nH]c(=O)c(=O)[nH]c3cc2C)cc1 ?
EBNA-1 inhibitor: 13.2; HCV NS3 hel inh: 5.9; FID counter: -2.3; ZTA DNA inh: 14.8; GRIN3A LBD mod: 14.8*; FGF22 binding: 0.0

How did CN(C)c1ccc(C(CNS(=O)(=O)c2ccc3ccccc3c2)c2c[nH]c3ccccc23)cc1 (stereo unspecified) do in these assays?
EBNA-1 inhibitor: -0.9; HCV NS3 hel inh: -36.2; FID counter: 17.9; ZTA DNA inh: -4.2; GRIN3A LBD mod: 16.3*

Results for N=c1c(C(=O)NCCN2CCOCC2)cc2c(=O)n3ccccc3nc2n1Cc1ccc(F)cc1 ?
EBNA-1 inhibitor: 6.1; HCV NS3 hel inh: 4.6; FID counter: 22.6; ZTA DNA inh: 7.7; GRIN3A LBD mod: -1.9; FGF22 binding: 0.2

What do the screens show for `C[C@@H]1CCCCO[C@@H](CN(C)CC2CCCCC2)[C@H](C)CN([C@H](C)CO)C(=O)c2cc(NC(=O)Cc3ccccc3)ccc2O1`?
FGF22 binding: -2.5

What do the screens show for `Cc1nn(-c2ccccc2)c(C)c1/C=N/NC(=O)c1cc(-c2ccc(Br)s2)[nH]n1`?
EBNA-1 inhibitor: 19.7; HCV NS3 hel inh: 0.2; FID counter: -6.8; ZTA DNA inh: -1.9; GRIN3A LBD mod: 9.4

Results for C[C@@H]1CN([C@@H](C)CO)C(=O)c2cc(NC(=O)NC3CCCCC3)ccc2O[C@@H](C)CCCCO[C@H]1CN(C)C ?
FGF22 binding: 0.6

What do the screens show for `COc1ccc(Br)cc1/C=N/NC(=O)c1cc(OC)c(OC)c(OC)c1`?
EBNA-1 inhibitor: -1.4; HCV NS3 hel inh: -2.9; FID counter: -27.9; ZTA DNA inh: -3.1; GRIN3A LBD mod: 1.4

What do the screens show for `O=C(Nc1nc(-c2ccccc2)cs1)Nc1ccc(F)cc1F`?
EBNA-1 inhibitor: -6.9; HCV NS3 hel inh: -5.7; FID counter: -1.9; ZTA DNA inh: -15.4; GRIN3A LBD mod: 1.9; FGF22 binding: 0.1

Results for O=S1(=O)CCC(NC(=S)NCCNC(=S)NC2CCS(=O)(=O)C2)C1 (stereo unspecified) ?
EBNA-1 inhibitor: 6.6; HCV NS3 hel inh: 1.4; FID counter: -4.8; ZTA DNA inh: -2.5; GRIN3A LBD mod: 20.5*

How did Cn1ncc([N+](=O)[O-])c1C(=O)Nc1ccc(-c2nc3ccccc3[nH]2)cc1 do in these assays?
EBNA-1 inhibitor: 3.6; HCV NS3 hel inh: 0.7; FID counter: 20.5; ZTA DNA inh: 9.9

Results for CCN(CC(=O)NC1CCCC1)S(=O)(=O)c1ccc(Br)cc1 ?
EBNA-1 inhibitor: 0.2; HCV NS3 hel inh: 2.7; FID counter: -21.2; ZTA DNA inh: -6.0; GRIN3A LBD mod: 11.1*; FGF22 binding: -0.1

Results for CCOC(=O)N1CCC(NC(=O)c2cc(S(=O)(=O)NCCc3ccccc3)ccc2F)CC1 ?
EBNA-1 inhibitor: -11.8; HCV NS3 hel inh: -1.0; FID counter: -43.2; ZTA DNA inh: -7.5; GRIN3A LBD mod: -5.5; FGF22 binding: -0.1

How did CCN1C(=O)C(C)C=C(C)C=C1C (stereo unspecified) do in these assays?
FGF22 binding: 43.6*

What do the screens show for `COCC(=O)N1CC2(C1)[C@@H](c1ccc(-c3ccccc3)cc1)[C@H](CO)N2C(=O)COC`?
FGF22 binding: 0.0

What do the screens show for `Cc1nonc1CN(C)C(=O)CC1C(=O)NCCN1Cc1ccccc1F` (stereo unspecified)?
HCV NS3 hel inh: 6.5; FID counter: -8.0; GRIN3A LBD mod: 11.1*; FGF22 binding: 0.1

What do the screens show for `O=[N+]([O-])c1ccc(N/N=C/c2cccc(O)c2O)c(S(=O)(=O)N2CCOCC2)c1`?
EBNA-1 inhibitor: 12.6; HCV NS3 hel inh: 25.1; FID counter: -1.9; ZTA DNA inh: 10.8; GRIN3A LBD mod: 30.4*; FGF22 binding: 0.2

How did CCCNC(=O)N(C)C[C@H]1Oc2ncc(Br)cc2C(=O)N([C@@H](C)CO)C[C@@H]1C do in these assays?
FGF22 binding: -0.3

What do the screens show for `O=C(C[C@@H]1C=C[C@H](NC(=O)Nc2cccc(F)c2)[C@@H](CO)O1)NCC1CCCCC1`?
FGF22 binding: -0.1

How did CN(C)CC(=O)Nc1ccc2c(c1)[C@H]1C[C@H](CC(=O)NCC3CC3)O[C@H](CO)[C@H]1O2 do in these assays?
FGF22 binding: 0.1

How did COc1ccccc1C(=O)N(CCC1CCCN1C)c1nc2ccccc2s1 (stereo unspecified) do in these assays?
EBNA-1 inhibitor: 4.5; HCV NS3 hel inh: -41.3; FID counter: 42.0*; ZTA DNA inh: 4.3; GRIN3A LBD mod: 1.2; FGF22 binding: -0.2

What do the screens show for `COc1cc2c(cc1NC(=O)/C=C/c1cc(OC)c(OC)c(OC)c1)oc1ccccc12`?
EBNA-1 inhibitor: -3.2; HCV NS3 hel inh: -12.4; FID counter: -3.1; ZTA DNA inh: -9.1; GRIN3A LBD mod: 26.9*; FGF22 binding: -0.1

How did COc1ccc(C(=O)N2CCCC(Nc3ccc(F)cc3)C2)c(OC)c1 (stereo unspecified) do in these assays?
EBNA-1 inhibitor: 0.4; HCV NS3 hel inh: 4.8; FID counter: -20.7; ZTA DNA inh: 0.2; GRIN3A LBD mod: 13.1*; FGF22 binding: -0.2

How did COCC(=O)Nc1ccc2c(c1)C(=O)N(C)C[C@H](OC)[C@@H](C)CN(CC1CC1)[C@H](C)CO2 do in these assays?
FGF22 binding: 0.1

How did CCOC(=O)c1c(C)n(C)c2cc(Br)c(OC)cc12 do in these assays?
EBNA-1 inhibitor: 3.9; HCV NS3 hel inh: -0.4; FID counter: -3.5; ZTA DNA inh: -10.9; GRIN3A LBD mod: 10.8*; FGF22 binding: 0.2

What do the screens show for `Cc1ccc(S(=O)(=O)CCC(=O)OCC(=O)NCCc2ccccc2)cc1`?
EBNA-1 inhibitor: 2.2; ZTA DNA inh: 8.4; GRIN3A LBD mod: 15.5*; FGF22 binding: -0.3

How did O=c1[nH]c(-c2ccccc2)cs1 do in these assays?
EBNA-1 inhibitor: -11.4; HCV NS3 hel inh: 14.8; FID counter: -4.6; ZTA DNA inh: -21.4; GRIN3A LBD mod: 11.5*; FGF22 binding: 0.0

Results for CC(OC(=O)c1oc2ccccc2c1COc1ccccc1)C(=O)NC(N)=O (stereo unspecified) ?
EBNA-1 inhibitor: 0.3; HCV NS3 hel inh: -9.2; FID counter: -17.6; ZTA DNA inh: -8.7; GRIN3A LBD mod: 6.6; FGF22 binding: 43.2*

How did CCOC(=O)c1c(NC(=O)C2COc3ccccc3O2)sc2c1CC(C)(C)NC2(C)C (stereo unspecified) do in these assays?
EBNA-1 inhibitor: 0.5; HCV NS3 hel inh: -77.2; FID counter: 43.5*; ZTA DNA inh: 9.2; GRIN3A LBD mod: -0.8

How did Cc1nc2ccc(NC(=O)C3COc4ccccc4O3)cc2s1 (stereo unspecified) do in these assays?
EBNA-1 inhibitor: -5.7; HCV NS3 hel inh: 4.5; FID counter: -8.4; ZTA DNA inh: -11.0; GRIN3A LBD mod: -0.5; FGF22 binding: 0.0

How did Cn1c(SCC(=O)N2CCCC2=O)nnc1-c1ccccc1F do in these assays?
EBNA-1 inhibitor: 0.5; HCV NS3 hel inh: 2.5; FID counter: -0.1; ZTA DNA inh: -6.8; GRIN3A LBD mod: 0.9; FGF22 binding: 43.3*
